Assay outcomes from PubChem.
Shown are actives, neighbours in structure and some others; about 4.9% of the full set was active somewhere.
STAT3 blocker – STAT3 signaling inhibition; 190,000 compounds, 0.89% hits; U3A cells, IL-6 STAT3-luciferase reporter, luminescence; host cell line lacks STAT1; inhibition, % at 5.5 µM;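 active means inhibition above the mean inhibition across all screened compounds plus 3 SD, cut at about 44% in these data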
APP 5'UTR act – activates APP 5'UTR luciferase reporter; SH-SY5Y APP 5'UTR luciferase reporter, luminescence; zero percent = DMSO vehicle wells; activation, % at 2 µM; 190,000 compounds, 1% hits; AID 1276;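 active means activation above a set limit, based on mean plus 3 SD of controls, cut at about 140% in these data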
STAT3 act – STAT3 signaling activation | activation (% of control), % at 5.6 µM | U3A cells, IL-6 STAT3-luciferase reporter, luminescence; 100% = signal with IL-6 EC80 alone | 190,000 compounds, 0.91% hits;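 active means activation above the screen-wide mean of compound activation plus 3 SD, cut at about 130% in these data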
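Material: STAT1-lacking human U3A cells, STAT3 luciferase reporter | Benchmarks: IL-6-only wells as 100% reference | Probe or stimulus: IL-6 (33 ng/mL) | Timing: Compound 1 h, then IL-6 6 h at 37 °C | Detection: Luminescence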
NF-kB neuron act – raises NF-kB expression in human neuronal cells; NF-kB reporter expression; active compounds read high; fold change at 12.5 µM; 190,000 compounds, 1.6% hits; in the data active means fold change above about 3.3
STAT1 inh-1 – reduces IFN-gamma driven STAT1 reporter signal; AID 920; NIH 3T3 STAT1-luciferase reporter, luminescence; inhibition, % at 5.5 µM; 200,000 compounds, 0.35% hits;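 active means inhibition above a set limit, the mean inhibition across all tested compounds plus 3 SD, cut at about 34% in these data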
STAT1 activator – increases IFN-gamma driven STAT1 reporter signal. activation (% of control), % at 5.5 µM. AID 932. 200,000 compounds, 2.6% hits. NIH 3T3 STAT1-luciferase reporter, luminescence; 100% = IFN-gamma alone, no compound;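 active means activation above the screen-wide mean activation plus 3 SD, cut at about 130% in these data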
STAT1 inh-2 – STAT1 inhibition, confirmation assay; 200 compounds, 55% hits; NIH 3T3 STAT1-luciferase reporter, IFN-gamma, luminescence; shares compounds with STAT1 inh-1; AID 1263; inhibition, % at 5.5 µM;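 active means triplicate mean inhibition exceeding the hit cutoff computed for the primary STAT1 screen, cut at about 35% in these data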
NFkB inh – inhibits NF-kappaB, counter-screen to STAT1 inhibitors | 200 compounds, 30% hits | HEK293T NF-kB luciferase reporter, TNF-alpha induced, luminescence | inhibition, % at 5.7 µM | shares compounds with STAT1 inh-1;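 active means inhibition above the mean of solvent-only control wells plus 3 SD of those wells, cut at about 15% in these data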
STAT3 inh 2 – inhibits STAT3, counter-screen to STAT1 inhibitors; shares compounds with STAT1 inh-1; U3A cells, IL-6 STAT3 luciferase reporter, luminescence; cells lacking STAT1; 200 compounds, 20% hits; inhibition, % at 5.7 µM;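 active means inhibition above the mean of solvent-only control wells plus 3 SD, set per campaign, cut at about 25% in these data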
Hits are given with their value; – = inactive; · = no result given.

SMILES	STAT3 blocker	APP 5'UTR act	STAT3 act	NF-kB neuron act	STAT1 inh-1	STAT1 activator	STAT1 inh-2	NFkB inh	STAT3 inh 2
Cn1cc([N+](=O)[O-])c(C(=O)Nc2cc(Oc3ccccc3)cc([N+](=O)[O-])c2)n1	–	–	–	–	34.8	–	40.4	24.0	–
O=C(CSc1nc2ccccc2c(=O)n1Cc1ccco1)N1CCCC1	–	–	–	–	36.8	–	–	–	–
Cc1ccc2sc(-c3ccc(NC(=O)/C=C\C(=O)O)cc3)nc2c1	–	197	–	5.4	43	–	–	–	–
COc1ccc(CNC(=O)CSc2ccsc2[N+](=O)[O-])cc1	–	–	–	–	–	–	·	·	·
CCS(=O)(=O)c1nc2ccccc2n1Cc1ccccn1	–	–	–	–	–	–	·	·	·
O=C(O)c1cccc(N/N=C/c2cccnc2)c1	–	–	–	–	39.6	–	–	30.7	–
O=C(/C=C/c1cn(-c2ccccc2)nc1-c1cccnc1)N1CCCC1	–	–	–	–	70.9	–	55.2	36.6	33.2
COc1ccc(-c2nc3cc(NC(=O)c4ccc5c(c4)OCO5)ccc3o2)cc1	–	–	–	–	–	–	·	·	·
COc1ccc(C(=O)NC(=S)N2CCCc3ccccc32)cc1OC	–	–	–	–	–	–	·	·	·
N#C/C(=N\Nc1cccc([N+](=O)[O-])c1)C(=O)c1ccc(Br)cc1	–	–	–	–	69	–	44	–	29
COc1ccc(-n2c(-c3ccc(Br)cc3)c[n+]3c2CCC3)cc1	–	–	–	–	–	–	·	·	·
CCOC(=O)N1CCN(C(=S)NC(=O)c2cc(Br)ccc2Cl)CC1	–	–	–	–	44.3	–	–	–	–
COc1cccc(-n2nnnc2S(C)(=O)=O)c1	–	–	–	–	34.7	–	43.6	–	–
CCOC(=O)N1CCN(C(=O)c2ccc(NC(=O)c3ccc(C)cc3)cc2)CC1	–	–	–	–	68.1	–	61.1	–	–
CCOC(=O)c1c(C)sc2c1N(C(=O)CCl)c1cc(Cl)ccc1S2	–	–	–	–	36	–	40	30	–
COc1ccc(CCNC(=O)Cn2c(=O)n(-c3ccc(C)c(F)c3)c(=O)c3sccc32)cc1OC	–	–	–	–	52.0	–	44.7	16.4	–
Cc1ccc(NC(=O)c2cc(C)n(-c3cccc(C)c3)c2C)cc1	–	–	–	–	65.4	–	–	–	–
CSc1nsc2nc(=O)c(/C=C3\C(C)=Nc4ccccc43)c(N)n12	–	–	–	–	–	–	·	·	·
O=C(O)c1ccccc1C(=O)Nc1ccc(Oc2cccc3ccccc23)cc1	–	–	–	–	62.6	–	–	22.8	–
O=C(N/N=C/c1ccccn1)c1ccc(N/N=C/c2ccccn2)cc1	–	–	–	–	–	–	·	·	·
COc1ccc(C(=O)Nn2c(SCC(=O)c3ccc(Cl)cc3)nc3ccccc3c2=O)cc1	–	–	–	–	–	–	·	·	·
CCn1c(SC)nnc1-c1c[nH]c2ccccc12	–	·	–	–	–	–	·	·	·
CC(C)COc1ccc(C/C(N)=N/n2cnnc2)cc1	–	–	–	–	35.3	–	–	–	39.1
COc1cc(NC(=O)CSc2nnc3c(C)cc4c(C)ccc(C)c4n23)c(C(=O)O)cc1OC	–	–	–	–	–	–	·	·	·
O=C(c1ccc(Cl)cc1)N1CCN(c2ccnc3cc(Cl)ccc23)CC1	–	–	–	–	48	–	47	–	–
CCOC(=O)N1CCN(C(=O)CCn2c(=S)[nH]c3ccsc3c2=O)CC1	–	–	–	–	48	–	–	–	–
Cc1cccc(NC(=O)Nc2cccc(F)c2)n1	–	–	–	–	–	–	·	·	·
